Results pooled from the literature.
Lines come from different studies, so protocols differ.
RAF1: RAF proto-oncogene serine/threonine-protein kinase (RAF1, Homo sapiens, UniProt P04049)
RAF1 Y340D/Y341D: RAF proto-oncogene serine/threonine-protein kinase (RAF1, Homo sapiens, UniProt P04049, Y340D/Y341D)

For `CCN(CC)CCNC(=O)c1c(C)[nH]c(/C=C2\C(=O)Nc3ccc(F)cc32)c1C`, the remaining activity was 95% (RAF1; enzyme activity; inhibitor; 1 µM).
`Cc1ccc(Nc2nccc(N(C)c3ccc4c(C)n(C)nc4c3)n2)cc1S(N)(=O)=O` has an inhibition of 77% (RAF1; enzyme activity; inhibitor; 0.3 µM).
For `COc1cc2ncnc(Nc3ccc(Oc4ccccc4)cc3C)c2cc1OC`, the inhibition was 27% (RAF1 Y340D/Y341D; enzyme activity; inhibitor; 1 µM).
With `CNc1cccc2cc(C(=O)Nc3ccc(C(=O)O)cc3)c(=O)[nH]c12` the inhibition was 6.9% (RAF1; enzyme activity; inhibitor; 10 µM).
`CCOc1cc(-c2nncn2C)ccc1Nc1ncc2cc(C)nc(NCC(C)(C)C)c2n1` has an inhibition of ≤ 15% (RAF1 Y340D/Y341D; cell-free assay; TR-FRET; 1 µM).
With `CC(=O)N1CCC(c2ccc(C(=O)NC(=N)N)cc2C(F)(F)F)CC1` the remaining binding was 100% (RAF1; cell-free assay; competition with immobilised ligand; 1 µM).
The remaining activity of `Cc1[nH]c(/C=C2\C(=O)Nc3ccc(F)cc32)c(C)c1C(=O)N[C@H]1CCN(C(=O)N(C)C)C1` is reported as 100% (RAF1; enzyme activity; inhibitor; 1 µM).
For `C[C@@H]1CN(c2cc(-c3nn(C)c4ccc(OC5(C)CC5)cc34)ncn2)C[C@H](C)O1`, the remaining binding was 100% (RAF1; cell-free assay; competition with immobilised ligand; 1 µM).
`CS(=O)(=O)Nc1cccc(-c2csc(NC(=O)CSc3nc4nccnc4c(=O)n3CCc3ccccc3)n2)c1` has an inhibition of -1% (RAF1 Y340D/Y341D; enzyme activity; inhibitor; 10 µM).
With `CCOC(=O)c1cc2cc(-c3cc(C(=O)NCc4ccc(C(=O)O)cc4)nn3C)ccc2[nH]1` the remaining binding was 100% (RAF1; cell-free assay; competition with immobilised ligand; 0.1 µM).
For `Cc1cc(NC(=O)c2cccc3cc(-c4cccc5[nH]nc(N)c45)ccc23)ccc1F`, the activity vs control was 97% (RAF1; enzyme activity; inhibitor; 0.1 µM).
`C[C@@H]1CCN(C(=O)CC#N)C[C@@H]1N(C)c1ncnc2[nH]ccc12` has a remaining signal of 95.5% (RAF1; cell-free assay; inhibitor; 0.5 µM).
The remaining binding of `CNC(=O)Nc1ccc2c(c1)CC[C@@]21OC(=O)N(CC(=O)N(Cc2ccc(F)cc2)[C@@H](C)C(F)(F)F)C1=O` is reported as 100% (RAF1; cell-free assay; competition with immobilised ligand; 1 µM).
For `COc1cc2c(N3CCN(C(=O)Nc4ccc(OC(C)C)cc4)CC3)ncnc2cc1OCCCN1CCCCC1`, the remaining signal was 96.7% (RAF1; cell-free assay; 0.5 µM).
`O=C(Nc1cnn(-c2csc(C(=O)NC3COC3)c2)c1)Nc1c(F)cccc1Cl` gave a remaining activity of 92.5% (RAF1; enzyme activity; inhibitor; 5 µM).
With `Nc1c(C(=O)NCc2ccc(C(=O)NCCCC3CCCCC3)cc2)cnn1-c1ccccc1` the remaining binding was 100% (RAF1; cell-free assay; competition with immobilised ligand; 0.1 µM).
With `CC(C)c1ccc(NC(=O)c2cccs2)c(-c2nc3ccccc3[nH]c2=O)c1` the activity vs control was 96% (RAF1; enzyme activity; inhibitor; 1 µM).
For `Cc1cc(-n2nc(Cc3cc(F)cc(C(F)(F)F)c3)nc2C)ccc1C(N)=O`, the remaining binding was 87% (RAF1; cell-free assay; competition with immobilised ligand; 1 µM).
`COc1cc(Cl)c(C(=O)N[C@@H](CN[C@H]2CC[C@@H](N)CC2)Cc2ccc(C#N)cc2)cc1-c1ccc(CN[C@H](C)c2ccc(C)cc2)o1` gave a remaining activity of 97% (RAF1; enzyme activity; inhibitor; 1 µM).
For `Nc1cnc(N2CCc3cc(S(=O)(=O)Nc4c(F)cc(Cl)cc4F)cc(N4CCCC4=O)c32)nc1`, the remaining binding was 79% (RAF1; cell-free assay; competition with immobilised ligand; 1 µM).
`CC(C)(O)[C@H]1CC[C@H](Nc2ccc3ncc(-c4cccc(C(F)(F)F)c4)n3n2)CC1` gave a remaining activity of 91.6% (RAF1; enzyme activity; inhibitor; 1 µM).
`CC(C)(C)c1nc(-c2cccc(NS(=O)(=O)c3c(F)cccc3F)c2F)c(-c2ccnc(N)n2)s1` gave a remaining activity of 1% (RAF1 Y340D/Y341D; enzyme activity; inhibitor; radiometric; 1 µM).
`Cc1ccc(NC(=O)c2ccc(C)c(C(F)(F)F)c2)cc1C#Cc1nn(C2CCC(O)CC2)c2ncnc(N)c12` (stereo not shown) gave a remaining signal of 24% (RAF1; cell-free assay; 10 µM).
The remaining signal of `Nc1ncnc2occ(-c3ccc(NC(=O)Nc4cc(C(F)(F)F)ccc4F)cc3)c12` is reported as 0% (RAF1; cell-free assay; inhibitor; 20 µM).
`CN1CC(Oc2cnc(C#N)cc2-c2ccn3nc(NC(=O)C4CC4)cc3c2)C1` gave an inhibition of 2% (RAF1; enzyme activity; inhibitor; 1 µM).
`COc1cc(-c2cc(-c3ccc(N4CCNCC4)cc3)cnc2N)cc(OC)c1OC` has an inhibition of 2% (RAF1; enzyme activity; inhibitor; 0.1 µM).
The remaining signal of `O=C1NC(=O)c2cc(Nc3ccc(F)cc3)c(Nc3ccc(F)cc3)cc21` is reported as 81.9% (RAF1; cell-free assay; 0.5 µM).
`CN(C)C1CCN(CC#Cc2nn(C3CCCC3)c3nc(NCc4ccccc4)ncc23)C1` (stereo not shown) gave an inhibition of 3% (RAF1 Y340D/Y341D; enzyme activity; inhibitor; FRET; 10 µM).
`CCOCCn1cc(C(=O)Nc2ccc(-n3nc(-c4cccnc4)cc3C(F)(F)F)cn2)ccc1=O` gave a remaining binding of 100% (RAF1; cell-free assay; competition with immobilised ligand; 1 µM).
`C[S+]([O-])c1ccc(-c2nc(-c3ccncc3)c(-c3ccc(F)cc3)[nH]2)cc1` (stereo not shown) gave a remaining signal of 41.1% (RAF1; cell-free assay; 0.5 µM).
For `CNCc1ccc(-c2cc(-c3nc(-c4ccc(S(=O)(=O)C(C)C)cc4)cnc3N)on2)cc1`, the inhibition was 0% (RAF1; enzyme activity; inhibitor; 0.4 µM).
